Results published in publication PMC9827987 (Chemmedchem, 2022).
Read-outs that look alike come from different tables or passages of the source.

Assays:
PfDHFR-WT = PfDHFR-WT (Plasmodium falciparum, UniProt P13922, N108S/R59C); assay: DHFR enzyme inhibition assay, wild type; assay type: biochemical
PfDHFR-QM = PfDHFR-QM (Plasmodium falciparum, UniProt P13922, I164L/N51I); assay: DHFR enzyme inhibition assay, quadruple mutant; assay type: biochemical
[1] = system: P. falciparum TM4/8.2 (wild type PfDHFR); assay: In vitro antimalarial activity, 3H-hypoxanthine incorporation, TM4/8.2; assay type: cell-based; conditions: Plasmodium falciparum
[2] = system: P. falciparum V1/S (QM PfDHFR); assay: In vitro antimalarial activity, 3H-hypoxanthine incorporation, V1S; assay type: cell-based; conditions: Plasmodium falciparum, read-out: IC50 PfV1S
Procedure, shortened: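 P. falciparum V1/S (quadruple-mutant PfDHFR, chloroquine-resistant) grown in human erythrocytes at 37 °C under 3% CO2. Medium was RPMI 1640 with 25 mM HEPES, 0.2% NaHCO3, 40 µg/mL gentamicin and 8% human serum. Activity was measured by ³H-hypoxanthine incorporation.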

KB cells = assay: Cytotoxicity, sulforhodamine B staining, KB; assay type: cell-based; conditions: Homo sapiens, read-out: IC50 KB
HsDHFR = molecular target: T1, HsDHFR (Homo sapiens, UniProt P00374); assay: biochemical
T1 sequence (P00374 1-187): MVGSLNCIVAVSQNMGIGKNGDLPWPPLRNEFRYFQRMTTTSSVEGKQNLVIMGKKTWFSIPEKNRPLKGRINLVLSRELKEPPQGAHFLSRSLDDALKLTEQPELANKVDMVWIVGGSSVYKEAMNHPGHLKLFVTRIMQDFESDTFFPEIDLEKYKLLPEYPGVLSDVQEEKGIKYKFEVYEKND

[3] = read-out: IC50 PfTM4/8.2, WT P. falciparum, drug sensitive strain

Structure (SMILES): Nc1nc(N)c(CNCCc2ccc(Cl)c(Cl)c2)c(C2CCCCC2)n1 [7 y, 6‐Cyclohexyl‐5‐{[(3,4‐dichlorophenethyl)amino]methyl}pyrimidine‐2,4‐diamine]
- Ki (PfDHFR-WT): 0.009 ± 0.0007 µM
- Ki (PfDHFR-QM): 0.028 ± 0.003 µM
- IC50 ([1]; read-out: IC50 PfTM4/8.2): 3.5 ± 0.3 µM
- IC50 [2]: 4 ± 0.3 µM
- IC50 (KB cells): 22 ± 0.1 µM
- Ki (HsDHFR): > 250 µM

Structure (SMILES): Nc1nc(N)c(CNCCc2cccc(Cl)c2)c(C2CCCCC2)n1 [7 v, 6‐Cyclohexyl‐5‐{[(3‐chlorophenethyl)amino]methyl}pyrimidine‐2,4‐diamine]
- Ki (PfDHFR-WT): 0.025 ± 0.001 µM
- Ki (PfDHFR-QM): 0.036 ± 0.004 µM
- IC50 ([1]; read-out: IC50 PfTM4/8.2): 3.1 ± 0.4 µM
- IC50 [2]: 4 ± 0.2 µM
- IC50 (KB cells): 23 ± 0.2 µM
- Ki (HsDHFR): > 250 µM

Structure (SMILES): Nc1nc(N)c(CNCCc2ccc(Cl)cc2)c(C2CCCCC2)n1 [7 w, 6‐Cyclohexyl‐5‐{[(4‐chlorophenethyl)amino]methyl}pyrimidine‐2,4‐diamine]
- Ki (PfDHFR-QM): 0.06 ± 0.001 µM
- IC50 ([1]; read-out: IC50 PfTM4/8.2): 3.1 ± 0.2 µM
- IC50 [2]: 4.5 ± 0.3 µM
- IC50 (KB cells): 23 ± 0.2 µM
- Ki (HsDHFR): > 500 µM

Structure (SMILES): COc1ccccc1CCNCc1c(N)nc(N)nc1C1CC1 [7 d, 6‐Cyclopropyl‐5‐{[(2‐methoxyphenethyl)amino]methyl}pyrimidine‐2,4‐diamine]
- Ki (PfDHFR-WT): 0.015 ± 0.001 µM
- Ki (PfDHFR-QM): 0.031 ± 0.002 µM
- IC50 [1, 3]: 25 ± 1 µM
- IC50 [2]: 35 ± 4 µM
- IC50 (KB cells): > 100 µM
- Ki (HsDHFR): 1.59 ± 0.029 µM

Structure (SMILES): COc1cccc(CCNCc2c(N)nc(N)nc2C2CC2)c1 [7 e, 6‐Cyclopropyl‐5‐{[(3‐methoxyphenethyl)amino]methyl}pyrimidine‐2,4‐diamine]
- Ki (PfDHFR-WT): 0.0044 ± 0.0002 µM
- Ki (PfDHFR-QM): 0.026 ± 0.0005 µM
- IC50 [1, 3]: 4.2 ± 0.2 µM
- IC50 [2]: 13 ± 1 µM
- IC50 (KB cells): 74 ± 4 µM
- Ki (HsDHFR): 1.04 ± 0.034 µM

Structure (SMILES): Nc1nc(N)c(CNCCc2cccc(F)c2)c(C2CCCCC2)n1 [7 s, 6‐Cyclohexyl‐5‐{[(3‐fluorophenethyl)amino]methyl}pyrimidine‐2,4‐diamine]
- Ki (PfDHFR-WT): 0.076 ± 0.005 µM
- Ki (PfDHFR-QM): 0.074 ± 0.002 µM
- IC50 ([1]; read-out: IC50 PfTM4/8.2): 3 ± 0.4 µM
- IC50 [2]: 11 ± 2 µM
- IC50 (KB cells): 62 ± 3 µM
- Ki (HsDHFR): > 500 µM

Structure (SMILES): Nc1nc(N)c(CNCCc2ccccc2F)c(C2CCCCC2)n1 [7 r, 6‐Cyclohexyl‐5‐{[(2‐fluorophenethyl)amino]methyl}pyrimidine‐2,4‐diamine]
- Ki (PfDHFR-WT): 0.061 ± 0.0015 µM
- Ki (PfDHFR-QM): 0.083 ± 0.001 µM
- IC50 ([1]; read-out: IC50 PfTM4/8.2): 4.1 ± 0.7 µM
- IC50 [2]: 16 ± 2 µM
- IC50 (KB cells): 48 ± 14 µM
- Ki (HsDHFR): > 500 µM

Structure (SMILES): COc1ccc(CCNCc2c(N)nc(N)nc2C2CC2)cc1 [7 f, 6‐Cyclopropyl‐5‐{[(4‐methoxyphenethyl)amino]methyl}pyrimidine‐2,4‐diamine]
- Ki (PfDHFR-WT): 0.0035 ± 0.0004 µM
- Ki (PfDHFR-QM): 0.029 ± 0.0006 µM
- IC50 [1, 3]: 3.5 ± 0.2 µM
- IC50 [2]: 15 ± 3 µM
- IC50 (KB cells): 72 ± 1 µM
- Ki (HsDHFR): 0.647 ± 0.006 µM

Structure (SMILES): Nc1nc(N)c(CNCCc2ccccc2F)c(C2CC2)n1 [7 g, 6‐Cyclopropyl‐5‐{[(2‐fluorophenethyl)amino]methyl}pyrimidine‐2,4‐diamine]
- Ki (PfDHFR-WT): 0.0082 ± 0.0003 µM
- Ki (PfDHFR-QM): 0.031 ± 0.002 µM
- IC50 [1, 3]: 12 ± 5 µM
- IC50 [2]: 25 ± 2 µM
- IC50 (KB cells): > 100 µM
- Ki (HsDHFR): 0.205 ± 0.001 µM

Structure (SMILES): Nc1nc(N)c(CNCCc2ccc(Cl)cc2)c(C2CC2)n1 [7 l, 6‐Cyclopropyl‐5‐{[(4‐chlorophenethyl)amino]methyl}pyrimidine‐2,4‐diamine]
- Ki (PfDHFR-WT): 0.0025 ± 0.0002 µM
- Ki (PfDHFR-QM): 0.027 ± 0.0001 µM
- IC50 [1, 3]: 5 ± 0.6 µM
- IC50 [2]: 18 ± 3 µM
- IC50 (KB cells): 70 ± 0.5 µM
- Ki (HsDHFR): 0.142 ± 0.006 µM

Structure (SMILES): COc1cccc(CCNCc2c(N)nc(N)nc2C2CCCCC2)c1 [7 p, 6‐Cyclohexyl‐5‐{[(3‐methoxyphenethyl)amino]methyl}pyrimidine‐2,4‐diamine]
- Ki (PfDHFR-WT): 0.031 ± 0.005 µM
- Ki (PfDHFR-QM): 0.056 ± 0.002 µM
- IC50 ([1]; read-out: IC50 PfTM4/8.2): 3.5 ± 0.2 µM
- IC50 [2]: 4.1 ± 0.3 µM
- IC50 (KB cells): 23 ± 0.3 µM
- Ki (HsDHFR): > 500 µM

Structure (SMILES): COc1cccc(CCNCc2c(N)nc(N)nc2-c2ccccc2)c1 [7 b, 6‐Phenyl‐5‐{[(3‐methoxyphenethyl)amino]methyl}pyrimidine‐2,4‐diamine]
- Ki (PfDHFR-WT): 0.107 ± 0.003 µM
- Ki (PfDHFR-QM): 0.074 ± 0.001 µM
- IC50 ([1]; read-out: IC50 PfTM4/8.2): 27 ± 4 µM
- IC50 [2]: 48 ± 1 µM
- IC50 (KB cells): > 100 µM
- Ki (HsDHFR): > 500 µM

Structure (SMILES): Nc1nc(N)c(CNCCc2cccc(Cl)c2)c(C2CC2)n1 [7 k, 6‐Cyclopropyl‐5‐{[(3‐chlorophenethyl)amino]methyl}pyrimidine‐2,4‐diamine]
- Ki (PfDHFR-WT): 0.0025 ± 0.0001 µM
- Ki (PfDHFR-QM): 0.02 ± 0.0009 µM
- IC50 [1, 3]: 4.2 ± 0.9 µM
- IC50 [2]: 14 ± 4 µM
- IC50 (KB cells): 82 ± 13 µM
- Ki (HsDHFR): 0.345 ± 0.007 µM
